The record followed here is PubChem BioAssay.

A short description of assay [1]: reducers of endogenous Her2 protein level, primary screen, SKBR3 breast tumor cells, AlphaScreen, ATP viability (AID 461;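 active means Her2 level under about 52% in both replicate screens, with viability over 70% of control, limit read from the data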;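 on Her2 level: lower value means less Her2 protein in the cells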;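 on viability: percent of carrier control wells set as 100% viability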). To be noted: 18-24 h, measured here: SKBR3 viability, ATP luminescence, at 10 µM. In general terms: Alpha assays give light when donor and acceptor beads are brought close together.
Assay [2] addresses Receptor tyrosine-protein kinase erbB-2 (Homo sapiens) (UniProt P04626). The description is as above. The settings on record: 18-24 h, at 10 µM, stronger effect = lower value.
The nature of assay [3]: SK-BR-3 cell growth inhibitors, pilot screen, 24 h, human (AID 572;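 active means viability at or below 10% of carrier control in both of two separate runs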;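 further: compound exposure lasted between 18 and 24 h rather than exactly 24 h; 100% = carrier-treated control wells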). To be noted: SK-BR-3 viability, CellTiter-Glo luminescence, at 10 µM, stronger effect = lower value. (In ATP-based viability assays light output follows the ATP content of the culture.)
Assay [4] in a line: HUVEC growth inhibition – cell-based, human, primary screen (AID 575;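 active means viability at or below 30% in both replicate assays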;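 further: 100% = median of untreated cell wells with 0.1% DMSO on each plate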). The settings on record: HUVEC proliferation, CellTiter-Glo luminescence, 72 h; at 10 µM; stronger effect = lower value. Put shortly:
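Assay system: primary human umbilical vein endothelial cells / Buffer or medium: endothelial basal medium with 2% FBS plus growth supplements / Compound dosing: one dose, 10 µM final, 0.1% DMSO / Timing: 72 h treatment at 37 °C / Signal: CTG luminescence / Benchmarks: 32 DMSO-only cell-control wells (high), 32 MePR drug-control wells (low) per plate / Plate: collagen-coated 384-well format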

A short description of assay [5]: growth inhibitors of H69AR lung tumor, primary screen, human, duplicate replicates (AID 580;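 active means viability at or under a set limit in both replicates, limit being median viability minus 3 SD, cut at about 48% in these data, passing the limit was not always enough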;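 further: 100% = mean luminescence of untreated wells and 0% = no signal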). The settings on record: H69AR lung tumor cells viability, ATP luminescence, 72 h; at 10 µM; stronger effect = lower value.
Assay [6] is described as follows: reversal of MRP1-mediated doxorubicin resistance, pilot screen, H69AR cells, doxorubicin co-treatment (AID 601). The settings on record: CellTiter-Glo, 72 h, at 10 µM; for differential viability (reversal): stronger effect = higher value.
The nature of assay [7]: 384-well plate pilot, post-Golgi transport modulator project, inhibition of yeast transport mutant growth (AID 636; in the data active means inhibition above about 31%). To be noted: absorbance 615 nm, about 18 h, stronger effect = higher value.
Assay [8] is described as follows: growth suppression of yeast trafficking mutant, preliminary HTS, modulators of trafficking downstream of Golgi apparatus project, 1536-format plate, OD 615 nm (AID 637; in the data active means inhibition above about 30%). The settings on record: yeast transport mutant growth, absorbance 615 nm, 18 h; stronger effect = higher value.
Setting [9] is: H69AR cells + 2 uM doxorubicin, measured here: viability with 2 uM doxorubicin, stronger effect = lower value.
[10] abbreviates: H69AR cells, compound alone cytotoxicity.

Active and inactive are the calls of the source.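 How the source made its calls, unless noted: active means viability loss from added drug above about 55%, and viability with drug at most 40%, in both replicates (limit read from the data, passing the limit was not always enough); inconclusive means both conditions met in only one replicate; inactive means neither replicate meets both conditions.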

Chain of Receptor tyrosine-protein kinase erbB-2 (Homo sapiens) (P04626 whole entry, looked up): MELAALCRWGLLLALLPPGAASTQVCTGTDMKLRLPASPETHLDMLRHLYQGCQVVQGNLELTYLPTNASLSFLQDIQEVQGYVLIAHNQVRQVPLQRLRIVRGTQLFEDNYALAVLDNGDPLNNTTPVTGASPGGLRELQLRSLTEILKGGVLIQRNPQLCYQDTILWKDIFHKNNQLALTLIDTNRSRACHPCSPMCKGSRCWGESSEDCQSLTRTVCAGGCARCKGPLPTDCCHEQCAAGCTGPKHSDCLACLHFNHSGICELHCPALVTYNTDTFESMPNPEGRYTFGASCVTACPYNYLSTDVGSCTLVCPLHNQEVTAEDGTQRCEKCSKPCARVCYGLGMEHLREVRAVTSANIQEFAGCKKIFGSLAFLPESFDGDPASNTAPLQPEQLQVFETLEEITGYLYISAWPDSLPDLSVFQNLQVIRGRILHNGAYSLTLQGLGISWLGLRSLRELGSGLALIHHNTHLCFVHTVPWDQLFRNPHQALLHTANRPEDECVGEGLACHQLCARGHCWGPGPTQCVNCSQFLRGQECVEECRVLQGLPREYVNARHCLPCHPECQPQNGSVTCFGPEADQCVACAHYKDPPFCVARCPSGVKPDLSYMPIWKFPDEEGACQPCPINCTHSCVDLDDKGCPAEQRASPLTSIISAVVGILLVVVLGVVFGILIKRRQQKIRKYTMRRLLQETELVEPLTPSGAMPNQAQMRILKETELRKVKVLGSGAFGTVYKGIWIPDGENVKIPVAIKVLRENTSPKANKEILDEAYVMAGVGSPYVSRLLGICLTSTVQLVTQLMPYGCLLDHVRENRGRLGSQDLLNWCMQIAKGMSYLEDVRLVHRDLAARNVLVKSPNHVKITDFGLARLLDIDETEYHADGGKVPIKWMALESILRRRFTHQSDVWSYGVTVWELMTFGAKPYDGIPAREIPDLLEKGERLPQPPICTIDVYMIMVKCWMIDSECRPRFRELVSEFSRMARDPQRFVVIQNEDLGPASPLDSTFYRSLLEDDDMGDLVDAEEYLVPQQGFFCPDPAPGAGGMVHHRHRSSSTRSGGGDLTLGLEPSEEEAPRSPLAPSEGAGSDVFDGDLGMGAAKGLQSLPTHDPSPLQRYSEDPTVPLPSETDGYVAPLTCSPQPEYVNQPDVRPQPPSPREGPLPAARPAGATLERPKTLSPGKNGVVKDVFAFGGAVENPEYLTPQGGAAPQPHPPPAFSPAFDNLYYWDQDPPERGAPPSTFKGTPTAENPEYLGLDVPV

A word on the viability: it is a read-out of living cells in per cent, often relative to untreated cells. The inhibition is the relative decrease from the control value, in per cent. On to `Cc1ccc(CNC(=O)CCCn2c(=O)c3ccccc3n(CC(=O)NCc3ccco3)c2=O)cc1`, for which the viability is 90.5% in assay [1]; 90.5% (inactive) in assay [3]; 104% (inactive) in assay [4]; 89.6% (inactive) in assay [5]; 91% in assay [6] (setting [9]); 89.6% in assay [6] (setting [10]). Also, the Her2 level in assay [2] was 144% (inactive). Also, in assay [6] (H69AR cells + 2 uM doxorubicin), the differential viability (reversal) is -1.43% (inactive). Moreover, the results for the inhibition in assay [7] and in assay [8] were 2.76% (inactive) and 12.6% (inactive), respectively.
For `CCC(C)NC(=O)CSC1=Nc2ccccc2C2=NC(CC(=O)NCc3ccccc3)C(=O)N12` (stereo not given), the viability in assay [1] is 96.5%; in assay [3], 96.5% (inactive); in assay [4], 85.7% (inactive); in assay [5] it was 107% (inactive); in assay [6] (setting [9]) it was 94.2%; in assay [6] (setting [10]), 107%. Besides, in assay [2], the Her2 level was 88% (inactive). In addition, in assay [6] (H69AR cells + 2 uM doxorubicin), the differential viability (reversal) was 13.1% (inactive). Besides, the inhibition was -3.03% (inactive) in assay [7] and -3.02% (inactive) in assay [8].
For the molecule `COC(=O)[C@H](CCSC)NC(=O)Nc1cc(C)ccc1C`, the viability in assay [1] was 124%; in assay [3] it was 124% (inactive); in assay [4] it was 84.1% (inactive); in assay [5] it was 82.2% (inactive); in assay [6] (setting [9]), 90%; in assay [6] (setting [10]), 82.2%. In assay [2], the Her2 level is 89% (inactive). Besides, the differential viability (reversal) in assay [6] (H69AR cells + 2 uM doxorubicin) is -7.82% (inactive). In addition, the inhibition in assay [7] is -6.22% (inactive); in assay [8] it was 5.71% (inactive).
Take `Cc1ccc(NC(=O)CSc2nnc(CCCCCNC(=O)OC(C)(C)C)o2)c(C)c1`: the viability in assay [1] was 112%; in assay [3], 112% (inactive); in assay [4], 88.6% (inactive); in assay [5], 93.2% (inactive); in assay [6] (setting [9]), 91.4%; in assay [6] (setting [10]) it was 93.2%. Moreover, in assay [2], the Her2 level was 87% (inactive). In addition, the differential viability (reversal) in assay [6] (H69AR cells + 2 uM doxorubicin) was 1.79% (inactive). The results for the inhibition in assay [7] and in assay [8] were 1.71% (inactive) and 1.29% (inactive), respectively.
Consider `Cc1cc2ncn(S(=O)(=O)c3ccc(S(=O)(=O)N4CCOCC4)cc3)c2cc1C`, for which the viability in assay [1] was 91.5%; in assay [3] it was 91.5% (inactive); in assay [4], 102% (inactive); in assay [5], 98.3% (inactive); in assay [6] (setting [9]), 97.3%; in assay [6] (setting [10]) it was 98.3%. For the same molecule, the Her2 level in assay [2] is 91.5% (inactive). In assay [6] (H69AR cells + 2 uM doxorubicin), the differential viability (reversal) was 0.945% (inactive). Further, the inhibition in assay [7] was -1.47% (inactive); in assay [8], -7.1% (inactive).
With `O=S(=O)(c1ccc(OCC(O)CN2CCN(c3ccccc3)CC2)cc1)N1CCOCC1` (stereo not given), the viability was 100% in assay [1]; 100% (inactive) in assay [3]; 110% (inactive) in assay [4]; 96.4% (inactive) in assay [5]; 91.2% in assay [6] (setting [9]); 96.4% in assay [6] (setting [10]). For the same molecule, in assay [2], the Her2 level was 90% (inactive). In addition, the differential viability (reversal) in assay [6] (H69AR cells + 2 uM doxorubicin) is 5.24% (inactive). The figures for the inhibition in assay [7] and in assay [8] were -7.57% (inactive) and -3.67% (inactive), respectively.
Turning to `Cc1ccccc1Cn1ccc(NC(=O)c2cnn3c(C(F)(F)F)cc(-c4ccco4)nc23)n1`, the viability in assay [1] is 76.5%; in assay [3], 76.5% (inactive); in assay [4], 62.3% (inactive); in assay [5] it was 60.4% (inactive); in assay [6] (setting [9]) it was 35.3%; in assay [6] (setting [10]), 60.4%. Also, the Her2 level in assay [2] was 81% (inactive). The differential viability (reversal) in assay [6] (H69AR cells + 2 uM doxorubicin) is 25.2% (inactive). Moreover, the inhibition in assay [7] was -4.13% (inactive); in assay [8], 5.9% (inactive).
Consider `Cn1c(=O)cc(SCC(=O)NCC2CCCO2)c2ccc(Cl)cc21` (stereo not given), for which the viability was 88.5% in assay [1]; 88.5% (inactive) in assay [3]; 89% (inactive) in assay [4]; 85.1% (inactive) in assay [5]; 89.1% in assay [6] (setting [9]); 85.1% in assay [6] (setting [10]). Moreover, the Her2 level in assay [2] is 88% (inactive). For the same molecule, the differential viability (reversal) in assay [6] (H69AR cells + 2 uM doxorubicin) is -4% (inactive). For the same molecule, the inhibition in assay [7] is -0.26% (inactive); in assay [8], -3.71% (inactive).
In the case of `CC(=O)N1CCc2cc(S(=O)(=O)CCC(=O)Nc3cccc(F)c3)ccc21`, the viability in assay [1] was 109%; in assay [3], 109% (inactive); in assay [4], 97.3% (inactive); in assay [5], 93.8% (inactive); in assay [6] (setting [9]) it was 80.7%; in assay [6] (setting [10]), 93.8%. Further, the Her2 level in assay [2] is 104% (inactive). In addition, the differential viability (reversal) in assay [6] (H69AR cells + 2 uM doxorubicin) was 13.1% (inactive). Besides, the inhibition in assay [7] is -4.74% (inactive); in assay [8] it was -1.5% (inactive).
Turning to `Cc1nc2sc(C(c3cccc(F)c3)N3CCN(C(=O)c4ccco4)CC3)c(O)n2n1` (stereo not given), the viability in assay [1] is 94%; in assay [3] it was 94% (inactive); in assay [4] it was 120% (inactive); in assay [5], 99.3% (inactive); in assay [6] (setting [9]), 96.7%; in assay [6] (setting [10]) it was 99.3%. In assay [2], the Her2 level is 109% (inactive). Besides, the differential viability (reversal) in assay [6] (H69AR cells + 2 uM doxorubicin) was 2.58% (inactive). Also, the inhibition in assay [7] was -5% (inactive); in assay [8], -9.83% (inactive).
In the case of `Cc1cc(C)nc(NS(=O)(=O)c2ccc(NC(=O)Cn3c(=O)oc4ccccc43)cc2)n1`, the viability in assay [1] is 89.5%; in assay [3] it was 89.5% (inactive); in assay [4], 89% (inactive); in assay [5], 86.7% (inactive); in assay [6] (setting [9]), 84.2%; in assay [6] (setting [10]), 86.7%. Besides, the Her2 level in assay [2] was 101% (inactive). In assay [6] (H69AR cells + 2 uM doxorubicin), the differential viability (reversal) is 2.6% (inactive). For the same molecule, the inhibition was -0.9% (inactive) in assay [7] and 2% (inactive) in assay [8].
With `COc1cc(/C=N/n2c(C)nnc2C)cc(OC)c1OC`, the viability in assay [1] is 104%; in assay [3], 104% (inactive); in assay [4], 105% (inactive); in assay [5], 103% (inactive); in assay [6] (setting [9]), 83.6%; in assay [6] (setting [10]), 103%. Also, in assay [2], the Her2 level is 95% (inactive). Moreover, the differential viability (reversal) in assay [6] (H69AR cells + 2 uM doxorubicin) was 19.3% (inactive). The inhibition in assay [7] was -0.53% (inactive); in assay [8] it was 5.74% (inactive).
Take `CCC(C(=O)Nc1ncccn1)(C(F)(F)F)C(F)(F)F`: the viability in assay [1] was 86.5%; in assay [3], 86.5% (inactive); in assay [4], 95.7% (inactive); in assay [5], 103% (inactive); in assay [6] (setting [9]), 94.6%; in assay [6] (setting [10]) it was 103%. In assay [2], the Her2 level is 99% (inactive). Also, the differential viability (reversal) in assay [6] (H69AR cells + 2 uM doxorubicin) is 8.62% (inactive). For the same molecule, the values for the inhibition in assay [7] and in assay [8] were 0.27% (inactive) and 0.82% (inactive), respectively.
For `COc1ccc(CCN2C(=O)CCC2(C)C(=O)NCc2cccnc2)cc1OC` (stereo not given), the viability in assay [1] is 106%; in assay [3], 106% (inactive); in assay [4], 109% (inactive); in assay [5] it was 89.2% (inactive); in assay [6] (setting [9]), 88%; in assay [6] (setting [10]), 89.2%. In addition, the Her2 level in assay [2] was 91% (inactive). In addition, the differential viability (reversal) in assay [6] (H69AR cells + 2 uM doxorubicin) is 1.2% (inactive). For the same molecule, the inhibition is -2.86% (inactive) in assay [7] and -2.22% (inactive) in assay [8].
With `Cc1ccc(-c2nc(N)n(C(=O)c3cccnc3)n2)cc1`, the viability is 86.5% in assay [1]; 86.5% (inactive) in assay [3]; 95.1% (inactive) in assay [4]; 105% (inactive) in assay [5]; 85.7% in assay [6] (setting [9]); 105% in assay [6] (setting [10]). In assay [2], the Her2 level is 87.5% (inactive). Moreover, the differential viability (reversal) in assay [6] (H69AR cells + 2 uM doxorubicin) is 19.1% (inactive). Further, the inhibition is -3.08% (inactive) in assay [7] and 0.33% (inactive) in assay [8].
